Common to all, as to type: functional
For assay [1], the system named is Diutina rugosa. Put plainly: Antifungal activity against Candida rugosa NCIM 3462 assessed as zone of inhibition at 150 ug by agar well diffusion method. The conditions noted are these: read-out: IZ. Put shortly: (§1)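 Agar well diffusion on potato dextrose agar. Plates were spread with 0.5 mL of a week-old culture of the test organism, and 6 mm wells were cut with a cork borer. Compounds were dissolved in DMSO at different concentrations and added to the wells, with controls included. Plates were held at 27 °C for 48 h, and inhibition zone diameters were read in mm. Three to four replicates per treatment.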
(In general: Agar diffusion results depend on both activity and mobility in agar.)

For assay [2], the system named is Pseudomonas aeruginosa. Nature of the assay: Antibacterial activity against Pseudomonas aeruginosa MTCC 741 by broth dilution method. The method in brief: (§2)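 MIC determined by broth dilution following NCCL standards. Penicillin and streptomycin were tested in parallel under identical conditions.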
Assay [3] concerns Bacillus subtilis. Put plainly: Antibacterial activity against Bacillus subtilis MTCC 441 by broth dilution method. The method in brief: as §2
For orientation: Broth dilution looks for growth in wells or tubes with falling amounts of substance.

The subject of assay [4] is Saccharomyces cerevisiae. Put plainly: Antifungal activity against Saccharomyces cerevisiae MTCC 36 assessed as zone of inhibition at 100 ug by agar well diffusion method. Particulars: read-out: IZ. The method in brief: as §1
Assay [5] relates to Klebsiella pneumoniae. Nature of the assay: Antibacterial activity against Klebsiella pneumoniae MTCC 618 by broth dilution method. Put shortly:
as §2

Assay [6] concerns Escherichia coli. Nature of the assay: Antibacterial activity against Escherichia coli MTCC 443 by broth dilution method. The method in brief: as §2
Assay [7] concerns Diutina rugosa. Nature of the assay: Antifungal activity against Candida rugosa NCIM 3462 assessed as zone of inhibition at 100 ug by agar well diffusion method. Particulars: read-out: IZ. The method in brief: as §1
Assay [8] has as its system Staphylococcus epidermidis. Put plainly: Antibacterial activity against Staphylococcus epidermidis MTCC 2639 by broth dilution method. The method in brief: as §2
In assay [9] the test system is Rhizopus arrhizus. Nature of the assay: Antifungal activity against Rhizopus oryzae MTCC 262 assessed as zone of inhibition at 150 ug by agar well diffusion method. Particulars: read-out: IZ. The method in brief:
as §1

The test system of assay [10] is Candida albicans. Nature of the assay: Antifungal activity against Candida albicans MTCC 227 assessed as zone of inhibition at 100 ug by agar well diffusion method. Particulars: read-out: IZ. The method in brief: as §1
The test system of assay [11] is Saccharomyces cerevisiae. Nature of the assay: Antifungal activity against Saccharomyces cerevisiae MTCC 36 assessed as zone of inhibition at 150 ug by agar well diffusion method. Particulars: read-out: IZ. The method in brief:
as §1

Assay [12] concerns Aspergillus niger. Put plainly: Antifungal activity against Aspergillus niger MTCC 282 assessed as zone of inhibition at 150 ug by agar well diffusion method. Particulars: read-out: IZ. Put shortly: as §1
The subject of assay [13] is Staphylococcus aureus. Nature of the assay: Antibacterial activity against Staphylococcus aureus MTCC 96 by broth dilution method. The method in brief: as §2
Assay [14] concerns Rhizopus arrhizus. Put plainly: Antifungal activity against Rhizopus oryzae MTCC 262 assessed as zone of inhibition at 100 ug by agar well diffusion method. The conditions noted are these: read-out: IZ. The method in brief: as §1
Assay [15] has as its system Candida albicans. Put plainly: Antifungal activity against Candida albicans MTCC 227 assessed as zone of inhibition at 150 ug by agar well diffusion method. The conditions noted are these: read-out: IZ. Put shortly: as §1
Assay [16] relates to Aspergillus niger. Nature of the assay: Antifungal activity against Aspergillus niger MTCC 282 assessed as zone of inhibition at 100 ug by agar well diffusion method. The conditions noted are these: read-out: IZ. The method in brief:
as §1

≈ marks a conversion by molar mass, not a printed value.

Broadly, the MIC is the smallest concentration in the dilution series that meets the test's criterion for growth inhibition. High values mean weaker potency, low ones greater potency. As for `CCC(c1oc(CO)cc(=O)c1O)c1c(-c2ccccc2)[nH]c2ccccc12` (stereo unspecified), the zone of inhibition at 150 µg/disc was found to be 0 mm in [1]; 0 mm in assay [9]; 20 mm in [11]; 0 mm in assay [12]; 0 mm in assay [15]. For the same molecule, the minimum inhibitory concentration (MIC) in assay [2] was determined as 37.5 µg/mL (≈ 99.9 µM); in assay [3], 18.8 µg/mL (≈ 49.9 µM); in [5], 75 µg/mL (≈ 200 µM); in assay [6] it was 9.38 µg/mL (≈ 25 µM); in assay [8] it was 18.8 µg/mL (≈ 49.9 µM); in [13], 9.38 µg/mL (≈ 25 µM). Besides, the zone of inhibition at 100 µg/disc in [4] worked out at 14 mm; in [7], 0 mm; in assay [10], 0 mm; in [14] it was 0 mm; in assay [16], 0 mm.
Regarding `CN[C@@H]1[C@H](O[C@H]2[C@H](O[C@H]3[C@H](O)[C@@H](O)[C@H](N=C(N)N)[C@@H](O)[C@@H]3N=C(N)N)O[C@@H](C)[C@]2(O)C=O)O[C@@H](CO)[C@H](O)[C@H]1O` [STREPTOMYCIN], the minimal inhibitory concentration (MIC) in [2] was 1.56 µg/mL (≈ 2.69 µM); in assay [3], 6.25 µg/mL (≈ 10.7 µM); in assay [5], 3.12 µg/mL (≈ 5.37 µM); in assay [6], 6.25 µg/mL (≈ 10.7 µM); in assay [8], 3.12 µg/mL (≈ 5.37 µM); in assay [13], 6.25 µg/mL (≈ 10.7 µM).
For `Cc1[nH]c2ccccc2c1C(c1cccc(Oc2ccccc2)c1)c1oc(CO)cc(=O)c1O` (stereo unspecified), the zone of inhibition at 150 µg/disc came to 16 mm in [1]; 0 mm in [9]; 14 mm in [11]; 14 mm in assay [12]; 14 mm in assay [15]. The MIC came to 75 µg/mL (≈ 165 µM) in [2]; 150 µg/mL (≈ 331 µM) in [3]; 75 µg/mL (≈ 165 µM) in assay [5]; 75 µg/mL (≈ 165 µM) in assay [6]; 150 µg/mL (≈ 331 µM) in assay [8]; 18.8 µg/mL (≈ 41.3 µM) in assay [13]. Also, the zone of inhibition at 100 µg/disc in [4] turned out to be 10 mm; in assay [7] it was 11 mm; in assay [10], 9 mm; in assay [14] it was 0 mm; in assay [16], 9 mm.
Take `C[C@@H]1[C@H](O)[C@@H](C)/C=C/C=C/C=C/C=C/C=C/C=C/C=C/[C@H](O[C@@H]2O[C@H](C)[C@@H](O)[C@H](N)[C@@H]2O)C[C@@H]2O[C@](O)(C[C@@H](O)C[C@@H](O)[C@H](O)CC[C@@H](O)C[C@@H](O)CC(=O)O[C@H]1C)C[C@H](O)[C@H]2C(=O)O` [AMPHOTERICIN B]: the zone of inhibition at 100 µg/disc in [4] was 22 mm; in assay [7] it was 22 mm; in [10] it was 23.5 mm; in [14] it was 24 mm; in assay [16] it was 25 mm.
Take `O=c1cc(CO)oc(C(c2ccccc2)c2c[nH]c3ccccc23)c1O` (stereo unspecified): the zone of inhibition at 150 µg/disc stood at 9 mm in [1]; 0 mm in [9]; 0 mm in assay [11]; 14 mm in [12]; 0 mm in assay [15]. The minimal inhibitory concentration (MIC) in assay [2] was found to be 150 µg/mL (≈ 432 µM); in assay [3], 150 µg/mL (≈ 432 µM); in assay [5], 75 µg/mL (≈ 216 µM); in assay [6] it was 150 µg/mL (≈ 432 µM); in assay [8] it was 150 µg/mL (≈ 432 µM); in [13], 150 µg/mL (≈ 432 µM). The zone of inhibition at 100 µg/disc is 0 mm in [4]; 6 mm in assay [7]; 0 mm in assay [10]; 0 mm in [14]; 10 mm in assay [16].
On to `CC1(C)S[C@@H]2[C@H](NC(=O)Cc3ccccc3)C(=O)N2[C@H]1C(=O)O` [PENICILLIN G], for which the MIC was found to be 12.5 µg/mL (≈ 37.4 µM) in assay [2]; 1.56 µg/mL (≈ 4.67 µM) in assay [3]; 6.25 µg/mL (≈ 18.7 µM) in assay [5]; 12.5 µg/mL (≈ 37.4 µM) in [6]; 3.12 µg/mL (≈ 9.35 µM) in assay [8]; 1.56 µg/mL (≈ 4.67 µM) in assay [13].
Take `COc1ccc(C(c2oc(CO)cc(=O)c2O)c2c[nH]c3ccc(Br)cc23)cc1` (stereo unspecified): the zone of inhibition at 150 µg/disc in assay [1] was 19 mm; in assay [9] it was 0 mm; in assay [11] it was 16 mm; in assay [12], 18 mm; in [15] it was 18 mm. Further, the MIC worked out at 37.5 µg/mL (≈ 82.2 µM) in assay [2]; 150 µg/mL (≈ 329 µM) in assay [3]; 75 µg/mL (≈ 164 µM) in assay [5]; 37.5 µg/mL (≈ 82.2 µM) in assay [6]; 18.8 µg/mL (≈ 41.1 µM) in assay [8]; 18.8 µg/mL (≈ 41.1 µM) in assay [13]. The zone of inhibition at 100 µg/disc stood at 10 mm in assay [4]; 13 mm in assay [7]; 13 mm in assay [10]; 0 mm in [14]; 12 mm in assay [16].
With `O=c1cc(CO)oc(C(c2cccc(Oc3ccccc3)c2)c2c[nH]c3ccccc23)c1O` (stereo unspecified), the zone of inhibition at 150 µg/disc in [1] amounted to 18 mm; in [9] it was 10 mm; in assay [11], 19 mm; in [12], 16 mm; in assay [15] it was 19 mm. The MIC was found to be 75 µg/mL (≈ 171 µM) in assay [2]; 150 µg/mL (≈ 341 µM) in assay [3]; 75 µg/mL (≈ 171 µM) in assay [5]; 75 µg/mL (≈ 171 µM) in assay [6]; 18.8 µg/mL (≈ 42.7 µM) in assay [8]; 37.5 µg/mL (≈ 85.3 µM) in assay [13]. Also, the zone of inhibition at 100 µg/disc in [4] was found to be 14 mm; in assay [7], 13 mm; in [10], 14 mm; in assay [14], 7 mm; in [16], 11 mm.
`COc1ccc(C(c2oc(CO)cc(=O)c2O)c2c(-c3ccccc3)[nH]c3ccccc23)cc1` (stereo unspecified): the zone of inhibition at 150 µg/disc in assay [1] came to 14 mm; in [9] it was 0 mm; in [11], 14 mm; in assay [12], 14 mm; in [15] it was 12 mm. Moreover, the MIC in assay [2] was found to be 75 µg/mL (≈ 165 µM); in assay [3], 150 µg/mL (≈ 331 µM); in assay [5], 150 µg/mL (≈ 331 µM); in assay [6] it was 75 µg/mL (≈ 165 µM); in assay [8] it was 150 µg/mL (≈ 331 µM); in [13], 37.5 µg/mL (≈ 82.7 µM). Also, the zone of inhibition at 100 µg/disc in assay [4] worked out at 9 mm; in assay [7], 10 mm; in [10], 9 mm; in assay [14], 0 mm; in [16], 10 mm.
`COc1ccc(C(c2oc(CO)cc(=O)c2O)c2c[nH]c3ccc(Cl)cc23)cc1` (stereo unspecified): the zone of inhibition at 150 µg/disc in assay [1] was found to be 0 mm; in assay [9], 0 mm; in [11] it was 21 mm; in assay [12], 20 mm; in assay [15], 16 mm. In addition, the minimal inhibitory concentration (MIC) in assay [2] was found to be 4.68 µg/mL (≈ 11.4 µM); in assay [3], 150 µg/mL (≈ 364 µM); in assay [5], 18.8 µg/mL (≈ 45.5 µM); in [6] it was 4.68 µg/mL (≈ 11.4 µM); in assay [8], 150 µg/mL (≈ 364 µM); in [13], 2.34 µg/mL (≈ 5.68 µM). Moreover, the zone of inhibition at 100 µg/disc in assay [4] came to 16 mm; in assay [7], 0 mm; in [10], 11 mm; in assay [14], 0 mm; in assay [16], 14 mm.
For the molecule `Cc1[nH]c2ccccc2c1C(c1ccc(Cl)cc1)c1oc(CO)cc(=O)c1O` (stereo unspecified), the zone of inhibition at 150 µg/disc amounted to 0 mm in assay [1]; 10 mm in assay [9]; 0 mm in assay [11]; 12 mm in assay [12]; 0 mm in assay [15]. Besides, the MIC in assay [2] came out at 18.8 µg/mL (≈ 47.4 µM); in assay [3], 150 µg/mL (≈ 379 µM); in [5], 75 µg/mL (≈ 189 µM); in assay [6], 18.8 µg/mL (≈ 47.4 µM); in assay [8], 18.8 µg/mL (≈ 47.4 µM); in assay [13], 37.5 µg/mL (≈ 94.7 µM). Moreover, the zone of inhibition at 100 µg/disc in [4] was determined as 0 mm; in [7], 0 mm; in [10], 0 mm; in [14], 7 mm; in [16], 8 mm.
In the case of `COc1ccc(C(c2oc(CO)cc(=O)c2O)c2c(C)[nH]c3ccccc23)cc1` (stereo unspecified), the zone of inhibition at 150 µg/disc in assay [1], in assay [9], in assay [11], in [12] and in [15] was 0 mm throughout. For the same molecule, the MIC in assay [2], in assay [3], in assay [5], in assay [6], in assay [8] and in [13] was 150 µg/mL (≈ 383 µM) each time. Further, the zone of inhibition at 100 µg/disc in assay [4], in assay [7], in assay [10], in assay [14] and in [16] was 0 mm throughout.
